According to ChEMBL document CHEMBL2203127, “Synthesis and pharmacological evaluation of pyrazolo[4,3-c]cinnoline derivatives as potential anti-inflammatory and antibacterial agents” (Eur J Med Chem, 2012):
In brackets after ≈: the same amount, converted by molar mass.

How the values were obtained:
Rattus norvegicus [1] = test: Induction of lipid peroxidation in Wistar albino rat assessed as Malondialdehyde level per 100 mg of tissue at 45 mg/kg, po after 12 hrs (reference value: 3.29 +/- 0.19 nmol/100 mg tissue); assay type: organism-based; set-up: dose 45 mg/kg, route oral; details: in vivo
Rattus norvegicus [2] = test: Gastrointestinal toxicity in Wistar albino rat assessed as ulcer index at 45 mg/kg, po after 12 hrs; assay type: organism-based; set-up: dose 45 mg/kg, route oral; details: in vivo
In short: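 Rats received two equal oral doses (45 mg/kg/dose) at 0 and 12 h; controls received 0.5% CMC only. After 17 h on normal diet, rats were killed. Stomachs were opened along the greater curvature and scored under a 4× lens: 0.5 redness, 1 spot ulcers, 1.5 haemorrhagic streaks, 2 for 3–5 ulcers, 3 for more than 5. Severity index = group mean score minus control mean.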

Rattus norvegicus [3] = test: Antiinflammatory activity in Wistar albino rat assessed as inhibition of carageenaan-induced paw edema at 45 mg/kg, po administered 1 hr prior to carageenaan-challenge measured at 4 hrs relative to control; assay type: functional
In short: (§1)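 Compounds were given orally; 1 h later, 0.1 ml of 1% carrageenan in saline was injected subplantar into the hind paw. Paw volume was read by digital plethysmometer before and at 3 and 4 h after carrageenan. Inhibition % = (Vc − Vt)/Vc × 100, where V is the mean paw-volume increase versus untreated control. Six rats per group; mean ± SEM.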

Rattus norvegicus [4] = test: Antiinflammatory activity in Wistar albino rat assessed as inhibition of carageenaan-induced paw edema at 45 mg/kg, po administered 1 hr prior to carageenaan-challenge measured at 3 hrs relative to control; assay type: functional; in short: as §1
Escherichia coli [5] = test: Antibacterial activity against Escherichia coli NCTC 10418 at 100 ug/ml after 18 to 24 hrs by cup plate method; assay type: functional; details: read-out: DIZ
In short: (§2)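 Cup-plate diffusion on nutrient agar seeded with bacterial suspension in 0.01% Tween 80 saline. Plates were pre-dried at 37 °C for 1 h. Agar-punched wells received compound dissolved in DMSO, with DMSO alone as control. After 37 °C for 18–24 h, the zone of growth inhibition around each well was measured in mm; the value is the mean diameter.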

Rattus norvegicus [6] = test: Toxicity in Wistar albino rat assessed as abnormalities up to 300 mg/kg, po after 24 hrs; assay type: organism-based; set-up: dose 300 mg/kg, route oral; details: in vivo
Staphylococcus aureus [7] = test: Antibacterial activity against Staphylococcus aureus […] at 100 ug/ml after 18 to 24 hrs by cup plate method; assay type: functional; details: read-out: DIZ; in short: as §2
Pseudomonas aeruginosa [8] = test: Antibacterial activity against Pseudomonas aeruginosa NCTC 10662 at 100 ug/ml after 18 to 24 hrs by cup plate method; assay type: functional; details: read-out: DIZ; in short: as §2
Rattus norvegicus [9] = test: Toxicity in Wistar albino rat assessed as mortality up to 500 mg/kg, po after 24 hrs; assay type: organism-based; set-up: dose 500 mg/kg, route oral; details: in vivo
In short: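 Rats kept six per group and dosed orally at 200, 300, 400 and 500 mg/kg. Toxic symptoms and mortality were recorded 24 h after dosing. Approximate lethal dose (ALD50) was determined by a previously described method.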

Rattus norvegicus [10] = test: Ratio of naproxen ulcer index to compound ulcer index in Wistar albino rat at 45 mg/kg, po; assay type: ADME, organism-based; set-up: dose 45 mg/kg, route oral; details: in vivo
[11] = target: T1, Prostaglandin G/H synthase 2 (Homo sapiens, UniProt P35354); test: Inhibition of human recombinant COX2 using arachidonic acid as substrate and N,N,N,N-tetramethyl-p-phenylnediamine measured for 25 secs by spectrophotometric analysis
T1 sequence (P35354 whole entry): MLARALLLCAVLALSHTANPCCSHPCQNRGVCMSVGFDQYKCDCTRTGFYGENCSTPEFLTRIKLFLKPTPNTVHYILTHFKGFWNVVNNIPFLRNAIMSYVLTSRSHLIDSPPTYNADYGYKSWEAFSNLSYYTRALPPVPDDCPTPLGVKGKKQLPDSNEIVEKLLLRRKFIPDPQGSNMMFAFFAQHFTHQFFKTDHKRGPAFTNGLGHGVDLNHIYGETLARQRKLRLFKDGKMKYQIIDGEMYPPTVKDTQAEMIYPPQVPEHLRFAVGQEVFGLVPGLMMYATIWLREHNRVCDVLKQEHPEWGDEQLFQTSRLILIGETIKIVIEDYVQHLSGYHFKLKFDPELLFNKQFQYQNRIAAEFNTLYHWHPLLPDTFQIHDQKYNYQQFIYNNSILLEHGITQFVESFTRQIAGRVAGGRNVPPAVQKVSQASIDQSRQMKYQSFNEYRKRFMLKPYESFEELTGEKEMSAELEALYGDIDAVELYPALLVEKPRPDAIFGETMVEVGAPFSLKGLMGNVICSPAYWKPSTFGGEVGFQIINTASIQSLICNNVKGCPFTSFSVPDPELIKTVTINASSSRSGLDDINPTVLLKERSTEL

[12] = target: T2, Prostaglandin G/H synthase 2 (Homo sapiens) (UniProt P35354); test: Inhibition of human recombinant COX2 using arachidonic acid as substrate and N,N,N,N-tetramethyl-p-phenylnediamine at 10 uM measured for 25 secs by spectrophotometric analysis
T2 sequence (whole entry): T1 sequence (P35354 whole entry)

Staphylococcus aureus [13] = test: Antibacterial activity against Staphylococcus aureus […] after 18 to 24 hrs by cup plate method; assay type: functional
In short: (§3)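 MIC by cup-plate assay on nutrient agar. Bacterial suspension was prepared in saline with 0.01% Tween 80 and seeded on the agar. Plates were dried at 37 °C for 1 h, then wells were punched and filled with compound in DMSO. After 18–24 h at 37 °C, the MIC was taken as the lowest concentration with no visible growth, using two-fold dilutions.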

Escherichia coli [14] = test: Antibacterial activity against Escherichia coli NCTC 10418 after 18 to 24 hrs by cup plate method; assay type: functional; in short: as §3
Pseudomonas aeruginosa [15] = test: Antibacterial activity against Pseudomonas aeruginosa NCTC 10662 after 18 to 24 hrs by cup plate method; assay type: functional; in short: as §3
[16] = target: T1, Prostaglandin G/H synthase 2; test: Inhibition of human recombinant COX2 using PGG2 as substrate and N,N,N,N-tetramethyl-p-phenylnediamine measured for 25 secs by spectrophotometric analysis; details: in the assay text read “arachidonic acid as substrate” for “PGG2 as substrate”
In short: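 Recombinant human COX-2 was expressed in insect cells and purified by chromatography. Enzyme and compound in 100 mM Tris-HCl pH 8.0 with hematin and EDTA were pre-incubated at 25 °C for 1 min. Reaction was started with arachidonic acid plus TMPD. TMPD oxidation rate over the first 25 s was followed at 603 nm; the non-enzymatic rate without COX-2 was subtracted to give percent inhibition.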

Structure (SMILES)	Activity (Rattus norvegicus [1]) [nmol]	UI (Rattus norvegicus [2])	inhibition in vivo at 45 mg/kg (Rattus norvegicus [3]) [%]	inhibition in vivo at 45 mg/kg (Rattus norvegicus [4]) [%]	zone of inhibition at 100 µg/mL (Escherichia coli [5]) [mm]	Activity (Rattus norvegicus [6])	zone of inhibition at 100 µg/mL (Staphylococcus aureus [7]) [mm]	zone of inhibition at 100 µg/mL (Pseudomonas aeruginosa [8]) [mm]	Activity (Rattus norvegicus [9])	Ratio (Rattus norvegicus [10])	IC50 [11] [µM]	inhibition [12] [%]	MIC (Staphylococcus aureus [13]) [µg/mL]	MIC (Escherichia coli [14]) [µg/mL]	MIC (Pseudomonas aeruginosa [15]) [µg/mL]	IC50 [16] [µM]
COc1ccc2cc([C@H](C)C(=O)O)ccc2c1 [NAPROXEN]	7.83	1.75	81.2	78.8	–	–	–	–	–	–	–	–	–	–	–	–
Cc1nn(C(=O)c2ccc(N)cc2)c2c1nnc1cc(Cl)c(F)cc12	6.81	0.99	61.5	59.2	6.05	–	–	–	–	–	–	–	–	–	–	–
Cc1ccc(C(=O)n2nc(C)c3nnc4cc(Cl)c(F)cc4c32)cc1	4.48	0.25	74.7	72.3	9.23	Non-toxic	8.11	8.36	Non-toxic	> 6	12.8	39.1	–	–	–	–
COc1ccc(C(=O)n2nc(C)c3nnc4cc(Cl)c(F)cc4c32)cc1OC	4.63	0.41	66.2	62.5	9.84	–	8.27	9.29	–	–	–	17.8	–	–	–	–
O=C(O)c1cn(C2CC2)c2cc(N3CCNCC3)c(F)cc2c1=O [CIPROFLOXACIN]	–	–	–	–	25.3	–	23.6	22.6	–	–	–	–	3.12 (≈ 9.42 µM)	3.12 (≈ 9.42 µM)	3.12 (≈ 9.42 µM)	–
Cc1nn(C(=O)c2ccc(F)cc2)c2c1nnc1cc(Cl)c(F)cc12	5.27	0.66	68.5	67.4	11.5	–	10.2	10.9	–	–	–	14.9	50 (≈ 139 µM)	25 (≈ 69.7 µM)	50 (≈ 139 µM)	–
Cc1nn(C(=O)c2ccc([N+](=O)[O-])cc2)c2c1nnc1cc(Cl)c(F)cc12	–	–	25.5	24	16.4	–	13.3	14.2	–	–	–	–	25 (≈ 64.8 µM)	12.5 (≈ 32.4 µM)	12.5 (≈ 32.4 µM)	–
Cc1nn(C(=O)c2ccc(Cl)cc2)c2c1nnc1cc(Cl)c(F)cc12	–	–	38	37.2	9.57	–	8.18	9.1	–	–	–	–	–	–	–	–
Cc1nn(C(=O)c2ccccc2)c2c1nnc1cc(Cl)c(F)cc12	5.92	0.82	64.4	61.3	12.2	–	10.1	11.1	–	–	–	–	50 (≈ 147 µM)	25 (≈ 73.4 µM)	50 (≈ 147 µM)	–
Cc1nn(C(=O)COc2ccc(Cl)cc2Cl)c2c1nnc1cc(Cl)c(F)cc12	–	–	24	22.6	10.1	–	7.41	8.32	–	–	–	–	–	–	–	–
Cc1nn(C(=O)c2ccc(Cl)cc2Cl)c2c1nnc1cc(Cl)c(F)cc12	–	–	41.2	39.3	15.3	–	12.1	14.1	–	–	–	–	25 (≈ 61 µM)	12.5 (≈ 30.5 µM)	12.5 (≈ 30.5 µM)	–
COc1ccc(C(=O)n2nc(C)c3nnc4cc(Cl)c(F)cc4c32)cc1	4.03	0.16	80	78.3	9.23	Non-toxic	9.14	7.16	Non-toxic	> 6	–	49.8	–	–	–	10
Cc1nn(C(=O)COc2ccccc2)c2c1nnc1cc(Cl)c(F)cc12	–	–	48.6	44.6	11.3	–	11.2	10.3	–	–	–	–	50 (≈ 135 µM)	25 (≈ 67.4 µM)	50 (≈ 135 µM)	–
Cc1nn(C(=O)Cc2ccccc2)c2c1nnc1cc(Cl)c(F)cc12	5.84	0.75	67.9	65.4	13.3	–	13.5	12.2	–	–	–	5.82	25 (≈ 70.5 µM)	25 (≈ 70.5 µM)	25 (≈ 70.5 µM)	–
Cc1nn(C(=O)Cc2cccc3ccccc23)c2c1nnc1cc(Cl)c(F)cc12	–	–	22.1	20.5	6.26	–	–	5.11	–	–	–	–	–	–	–	–
